Source: PubChem
The list is not random: actives were taken first. Their share in the collection is about 2.2%.
IEC-6 cytotox: cytotoxicity in IEC-6 intestinal epithelial cells, primary screen, cytotoxicity control for KLF5 inhibitor project, cell-based, luminescence | hit rate 0.78% among 290,000 | inhibition, % at 5 µM | IEC-6 cytotoxicity, luminescence viability | AID 1825, 2009;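 note: 0% = plate median of test compound wells and 100% = cytotoxic reference compound wells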
Ba/F3 V617F tox: reduced viability of JAK2V617F-dependent Ba/F3 cells, primary screen, JAK2V617F inhibitor project, cell-based, Ba/F3 EpoR-JAK2V617F, luminescence | ATP luminescence | inhibition, % at 5.6 µM | hit rate 1.1% among 220,000 | AID 1446, 2008;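 active = inhibition above the campaign mean plus 3 SD over all tested compounds, cut at about 24% in these data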;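 note: cytokine-independent growth of Ba/F3 cells driven by EpoR plus mutant JAK2; 0% = DMSO-treated cells and 100% = JAK inhibitor I control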
BaF3 parental: parental Ba/F3 cell viability inhibition, counter-screen for JAK2V617F inhibitor project, murine pro-B, CellTiter-Glo luminescence | CellTiter-Glo ATP luminescence | inhibition, % at 5.6 µM | hit rate 1.1% among 220,000;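 active = inhibition above a per-campaign cutoff, the mean inhibition of all tested compounds plus 3 SD, cut at about 27% in these data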;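 note: 0% = DMSO wells and 100% = JAK Inhibitor I control wells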
APP 5UTR inh: inhibitors of APP translation via 5'UTR reporter, primary screen, APP 5'UTR luciferase, SH-SY5Y cells. SH-SY5Y APP 5'UTR-luciferase reporter, luminescence. inhibition, % at 2 µM. hit rate 0.82% among 190,000;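 active = inhibition above a set limit, derived from the sample mean plus 3 SD, cut at about 45% in these data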
bCat nuc transl: modulators of beta-catenin nuclear translocation, primary screen, imaging, HeLa cells, immunofluorescence, high-content; hit rate 0.3% among 190,000; nuclear translocation activity, % at 5 µM;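 active = nuclear translocation activity above 50% at 5 µM, with a well cell count of 50 or more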;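 note: per-cell ratio of nuclear to cytoplasmic median beta-catenin stain intensity; plate controls were DMSO negative control for no effect and GSK-3 inhibitor IX positive control for full effect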
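System: Human HeLa cells, endogenous beta-catenin | Compound dosing: 5 µM primary, 0.02–20 µM confirmation | Timing: 24 h compound exposure at 37°C, 5% CO2 | Measured by: Fluorescence imaging of beta-catenin antibody stain plus DAPI | Read-out basis: % activation of per-cell nuclear versus cytoplasmic median beta-catenin signal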
MT stabilize HCS: microtubule stabilizers in HeLa cells, primary screen, imaging, high-content imaging; HeLa tubulin immunostaining HCS, 24 h; share of cells brighter than vehicle mean+2SD; % tubulin-high responders, % at 10 µM; hit rate 0.83% among 200,000;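 active = plate Z-score above 3 for both tubulin-high and condensed-nucleus cell shares, with cell loss under 80%, at 10 µM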;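 note: anti alpha tubulin signal scored within the nucleus-defined area of each cell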
IEC-6 tox confirm: cytotoxic compounds in IEC-6 epithelial cells, confirmation, cytotoxicity control, cell-based, luminescence; shares compounds with IEC-6 cytotox; IEC-6 rat intestinal epithelial viability; inhibition, % at 5 µM; hit rate 63% among 1,900; AID 1907, 2009;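 note: 0% = vehicle and 100% = reference cytotoxic drug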
* marks the source's active call; other numbers are inactive results; . = no result given; ! = a repeat was not active. Cut-off read from the data, not from the text of the source, unless noted: active = inhibition above about 22%; inactive = the rest.

SMILES | IEC-6 cytotox | Ba/F3 V617F tox | BaF3 parental | APP 5UTR inh | bCat nuc transl | MT stabilize HCS | IEC-6 tox confirm
O=C(N/N=C/c1ccc([N+](=O)[O-])o1)c1cc(-c2ccc(-c3ccccc3)cc2)nc2ccccc12 | 35.8* | 64.4* | 61.5* | 89.8* | 45.9 | 12.4* | 51.6*
CC[n+]1c(/C=C/N(C)c2ccccc2)n(-c2ccccc2)c2ccc(-c3nc4ccccc4s3)cc21 | 58.5* | . | . | . | . | . | 11.9
Cc1cccn2c(=O)c3cc(C(=O)NCC4CCCO4)c(=N)n(C4CCCC4)c3nc12 (centres undefined) | 3.2 | . | . | . | . | . | .
CCOC(=O)N=Nc1c2ccccc2c2nc3no[nH]c3nc12 | 100.5* | 3.6 | 14.2 | 93.8* | -2.4 | 5.0 | 102.1*
CC(NS(=O)(=O)c1ccc2c(c1)CC(C)N2C(=O)C1CC1)c1ccccc1 (centres undefined) | 3.4 | . | . | . | . | . | .
CCn1c(NCc2ccccc2NS(=O)(=O)c2ccc(C)cc2)nc2ccccc21 | 3.7 | -0.9 | 9.1 | -8.5 | -0.9 | 6.1 | .
COc1cccc(/C=N/NC(=O)c2cc3c(OC)c(OC)ccc3[nH]2)c1OC | 55.0* | 54.2* | 42.2* | 57.0* | 25.3 | 11.3 | 42.3*
CCCCN(C(=O)C(C)Oc1ccc(Br)cc1)c1c(N)n(Cc2ccccc2)c(=O)[nH]c1=O (centres undefined) | -4.2 | . | . | . | . | . | .
COc1cc(C(=O)N2CCN(c3cccc(C)c3C)CC2)cc(OC)c1OC | 81.7* | 69.7* | 70.7* | 94.6* | 64.0* | 13.1 | 58.1*
COc1ccc(N/N=C/c2c(C(=O)O)ccc3ccccc23)cc1 | 41.4* | 35.1* | 40.0* | . | -0.9 | . | 35.8*
CS(=O)(=O)NCc1ccc(C(=O)NC2CCCCC2)cc1 | 37.3* | 4.1 | 5.3 | -3.0 | . | 3.0 | 10.7
Oc1cccc(Nc2c3ccccc3nc3ccccc23)c1 | 35.3* | . | . | . | . | . | 36.2*
O=C(O)c1ccccc1C(=O)N1CCN(c2cccc(Cl)c2)CC1 | 0.9 | 3.3 | 6.4 | -4.1 | -0.6 | 4.0 | .
CCOc1ccc2ccc(OCC)c(/C=N/n3cnnc3)c2c1 | 1.1 | . | . | . | . | . | .
COc1ccc2oc(=O)c(/C(N)=N/NC(=O)c3ccncc3)cc2c1 | 7.6 | . | . | . | . | . | .
CCOC(=O)c1cc2c(OC)ccc(OC)c2n1CC(=O)c1ccccc1 | 3.5 | . | . | . | . | . | .
COc1cccc(C2C3=C(Nc4[nH]n(-c5ccccc5)c(=O)c42)c2ccccc2C3=O)c1 (centres undefined) | 1.6 | -0.8 | 5.5 | 11.8 | -0.3 | 2.0 | .
CC1(C)Cc2c(cnn2-c2ccc(F)cc2)C(NC(=O)CN2CCCC2=O)C1 (centres undefined) | -0.8 | . | . | . | . | . | .
COc1cccc(C(=O)Nc2ccc3c(cc2=O)[C@@H](NC(C)=O)CCc2cc(OC)c(OC)c(OC)c2-3)c1 | 46.3* | . | . | . | . | . | 38.9*
COc1ccc(CCNC(=O)/C=C/c2ccco2)cc1 | -1.3 | . | . | . | . | . | .
O=C1CCCc2cc3c(cc21)CC1(C3)Cc2cc3c(cc2C1)C(=O)CCC3 | 31.7* | -2.6 | -6.3 | . | 72.0* | . | 35.3*
CC1CCC(C(C)C)C(OC(=O)Cn2c(-c3ccccc3)[n+](C)c3ccccc32)C1 (centres undefined) | 27.6*! | 100.5* | 93.4* | -19.4 | -7.0 | 3.6 | 17.9
CCCCNC(=O)NC1(C(F)(F)F)Oc2ccccc2O1 | -3.1 | 7.5 | 3.9 | 13.9 | -0.7 | 1.6 | .
Fc1ccc(Nc2nc(N3CCOCC3)nc(N3CCOCC3)n2)cc1 | 2.0 | . | . | . | . | . | .
COc1ccc(OC)c(Nc2cc(-c3ccccc3)nc(N)n2)c1 | 88.7* | 82.7* | 76.1* | 94.2* | . | 8.4 | 56.5*
SMILES | IEC-6 cytotox | Ba/F3 V617F tox | BaF3 parental | APP 5UTR inh | bCat nuc transl | MT stabilize HCS | IEC-6 tox confirm
COc1ccc(/C=N/NC(=O)c2[nH]c3ccc(Cl)cc3c2-c2ccccc2)c(C(=O)O)c1OC | 88.3* | . | . | . | . | . | 11.6
COc1ccc(/C=N/NC(=O)COc2ccccc2-c2ccccc2)cc1 | 78.6* | 75.7* | 75.9* | 96.5* | 142.4* | 13.1 | 55.7*
Cc1ccccc1S(=O)(=O)Cc1ccc(C(=O)N2CCN(c3cccc(C)c3C)CC2)o1 | 17.5 | 1.3 | 4.2 | 20.4 | 6.7 | 8.0 | .
Cc1ccc2sc(N(CCCN(C)C)C(=O)CCS(=O)(=O)c3ccccc3)nc2c1C | 24.5* | . | . | . | . | . | 5.2
CC(C)c1nnc(NC(=O)c2ccc3c(c2)OCO3)s1 | 4.8 | 1.7 | 3.4 | -147.9 | -0.5 | 2.3 | .
CC(=O)/C(C#N)=C1\NC(=O)C(Cc2ccccc2C)S1 (centres undefined) | 70.9* | 3.8 | 9.0 | . | 5.8 | . | 46.6*
COc1ccc2nc(C)cc(SCC(=O)N/N=C/c3ccc(O)c(O)c3)c2c1 | 1.7 | 4.6 | -0.5 | 25.4 | -1.6 | 4.0 | .
COc1ccc(S(=O)(=O)NCc2ccccn2)cc1NC(=O)c1ccccc1 | 45.2* | . | . | . | . | . | 45.1*
CCc1cc(=O)oc2cc(C)cc(OC(C)C(=O)NCc3cccnc3)c12 (centres undefined) | 0.7 | . | . | . | . | . | .
CCOC(=O)c1ccc(NC(=O)c2nc(SC)ncc2Cl)cc1 | -4.6 | . | . | . | . | . | .
CC(C)(C)c1ccc(C(=O)NCc2nnc(SCC(=O)NC3CCCCC3)o2)cc1 | -6.1 | . | . | . | . | . | .
CCN(CC)c1ccc2nc3ccccc3[n+](CC)c2c1 | 34.1* | . | . | . | . | . | 33.5*
CCCNc1nc(-c2ccccc2)c(C(=O)OCC)cc1C#N | 45.5* | 59.4* | 58.0* | 81.8* | 19.6 | 27.4* | 74.7*
COc1ccccc1OCc1nnc(SCC(=O)N2CCCCC2)o1 | 0.0 | . | . | . | . | . | .
CN(C)CCCNC(=O)c1cc(C(=O)c2cccc(Cl)c2Cl)c[nH]1 | 0.7 | . | . | . | . | . | .
COc1cccc(CN(C)Cc2cc(=O)oc3c(C)c(C)ccc23)c1 | 61.0* | . | . | . | . | . | 39.0*
Nc1ccc(-c2nc3ccc(N)cc3[nH]2)cc1 | -0.8 | -5.2 | 2.4 | -15.9 | -4.7 | 3.9 | .
Nc1nc(Cl)nc2c1ncn2[C@H]1C[C@H](O)[C@@H](CO)O1 | 89.5* | 101.4* | 95.0* | 75.7* | -3.3 | 11.6 | 67.8*
COc1ccc(C(=O)N2CCN(C(=O)c3cc(OC)c(OC)c(OC)c3)CC2)cc1 | -7.2 | -3.1 | 5.0 | -13.6 | . | 4.0 | .
CC(=O)Nc1ccc(S(=O)(=O)N2CCCc3ccccc32)cc1 | 40.1* | 22.4 | 19.6 | -10.6 | . | 30.0 | 42.4*
COC(=O)Nc1ccc(S(=O)(=O)N2c3ccccc3CCC2C)cc1 (centres undefined) | 47.7* | 56.5* | 40.9* | 60.6* | 7.9 | 19.5* | 52.6*
CC(C)(C)NC(=O)COC(=O)c1ccccc1Nc1ccc(SC(F)F)cc1 | 37.9* | -1.0 | 3.8 | -3.8 | -0.3 | 5.1 | 31.1*
O=c1[nH]nc(Cc2ccc([N+](=O)[O-])cc2)c2ccccc12 | 2.4 | . | . | . | . | . | .
Cc1cccc(N2CCN(C(=O)c3cc(S(=O)(=O)N4CCCC4)cn3C)CC2)c1C | 52.1* | . | . | . | . | . | 15.5
CC1(C)C2CCC1(C)C(OC(=O)c1ccccc1C(=O)O)C2 (centres undefined) | -2.0 | -3.7 | 1.1 | . | -0.4 | . | .
